# SUMO1 PPI mod: modulators of SUMO1 protein-protein interactions, primary screen, biochemical, uHTS; AID 602429, 2012; 360,000 tested, 0.33% active; SUMO1 binding to a labelled peptide, TR-FRET, 1 h; inhibition, % at 20 µM; Small ubiquitin-related modifier 1 (Homo sapiens), P63165; in the data active = inhibition above about 37%
# Target sequence (P63165 whole entry, looked up): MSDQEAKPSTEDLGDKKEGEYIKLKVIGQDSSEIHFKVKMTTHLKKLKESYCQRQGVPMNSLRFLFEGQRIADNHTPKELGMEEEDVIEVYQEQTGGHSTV
# LMPTP block: LMPTP phosphatase inhibitors, primary screen, biochemical, fluorescence intensity, uHTS | recombinant LMPTP-A, OMFP fluorogenic substrate | inhibition, % at 20 µM | AID 651560, 2012 | 360,000 tested, 0.22% active;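 active = compounds that cut the enzyme signal by at least half of the control window in the single-dose screen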;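 also: plate controls were DMSO wells with enzyme plus substrate for no effect and substrate without enzyme for full effect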
# Target sequence (P24666 whole entry, looked up): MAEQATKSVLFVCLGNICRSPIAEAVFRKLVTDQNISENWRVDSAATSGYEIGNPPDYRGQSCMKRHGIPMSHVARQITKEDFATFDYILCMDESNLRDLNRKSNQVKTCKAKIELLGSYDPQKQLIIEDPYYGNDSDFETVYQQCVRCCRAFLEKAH
#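 Test system: LMPTP-A phosphatase enzyme; input: 0.625 nM LMPTP-A final; reagent: OMFP substrate, 400 µM final; compound dosing: 20 µM single dose, 3% DMSO; incubation: 50 min dark incubation at room temperature; measured by: endpoint fluorescence intensity from OMFP dephosphorylation; measure: % inhibition relative to no-enzyme and uninhibited control wells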
# Scp-1 inhibitor: Scp-1 phosphatase inhibitors, primary screen, biochemical, colorimetric, uHTS | Recombinant Scp1, phosphopeptide, malachite green phosphate absorbance | inhibition, % at 20 µM | 340,000 tested, 0.88% active;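 active = inhibition above about 50% at 20 µM, limit read from the data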;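 also: plate controls were DMSO wells with enzyme for no effect and wells lacking enzyme for full effect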
# Target sequence (Q9GZU7 76-261 limits assumed): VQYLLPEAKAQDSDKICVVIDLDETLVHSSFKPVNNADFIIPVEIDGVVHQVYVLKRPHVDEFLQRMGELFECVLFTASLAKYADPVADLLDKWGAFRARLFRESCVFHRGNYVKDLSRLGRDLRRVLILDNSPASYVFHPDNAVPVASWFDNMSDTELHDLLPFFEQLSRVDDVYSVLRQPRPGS
#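 System: SCP-1 catalytic domain; Reagent: Phospho 17-mer peptide substrate; Doses: one concentration, 20 µM, with 1.0% DMSO; Incubation: 45 min room-temperature reaction, 5 min colour, 30 min stabiliser; Signal: Phosphate-binding colour reagent, absorbance read at 630 nm.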
# DNMT1 inh: human DNMT1 methyltransferase inhibitors, primary screen, biochemical, molecular beacon, fluorescence, HinP1I cleavage, uHTS; DNA (cytosine-5)-methyltransferase 1 (Homo sapiens), P26358; inhibition (reported as % activation of signal), % at 10 µM; 360,000 tested, 0.83% active; in the data active = inhibition above about 50%
# STEP block: STEP phosphatase inhibitors, primary screen, biochemical, fluorescence intensity, uHTS; Tyrosine-protein phosphatase non-receptor type 5 (Homo sapiens), P54829; recombinant STEP, OMFP fluorogenic substrate; inhibition, % at 20 µM; 360,000 tested, 0.25% active;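 active = inhibition at 20 µM, scaled per plate between control wells, above about 37%, limit read from the data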;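 also: 0% = DMSO with enzyme and substrate and 100% = substrate only without enzyme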
#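 Assay system: isolated STEP enzyme. Buffer or medium: pH 6.0 Bis-Tris with DTT and Tween 20. Also added: fluorogenic phosphatase substrate OMFP at 25 µM final. Dosing: 20 µM, 1% DMSO. Timing: 20 min reaction, room temperature, in the dark. Measured by: fluorescence intensity, excitation 480 nm, emission 540 nm. Evaluation: normalized % inhibition.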
# DNMT1 interf DR: spectral interference with molecular beacon fluorescence, dose response, artefact control for DNMT1 inhibitor project, biochemical, fluorescent molecular beacon. shares compounds with DNMT1 inh. spectral interference counter-screen. IC50, µM. 200 tested, under 10 active
# DNMT1 confirm: DNMT1 methyltransferase inhibitor retest, confirmation, biochemical, molecular beacon, fluorescence, single concentration | shares compounds with DNMT1 inh | DNMT1 molecular beacon HinP1I cleavage | inhibition, % at 10 µM | 2,300 tested, 8% active;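 active = average inhibition of at least 30% in the single-concentration confirmation test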
# Beacon interf: counter-screen for DNMT1 inhibitors: spectral interference | shares compounds with DNMT1 inh | DNMT1 molecular beacon spectral interference counterscreen, fluorescence 485/520 | AID 602387 | activation (fluorescence interference), % at 10 µM | 2,300 tested, 1% active;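 active = activation of at least 30% at 10 µM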;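 also: DNMT1 catalytic domain with a HinP1I cleavage step and a FAM/dabcyl DNA beacon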
# STEP conf: STEP phosphatase inhibitor hit confirmation, biochemical, fluorescence intensity, single concentration. shares compounds with STEP block. recombinant STEP, OMFP fluorogenic substrate. 520 tested, 32% active. inhibition, % at 20 µM;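 also: 0% = enzyme with substrate plus DMSO and 100% = substrate without enzyme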
# Starred values were filed as active, the others as inactive; x = not tested or not shown. The list is not random: actives were taken first. Their share in the collection is about 1.7%. Unless noted, no rule for the calls is given here.
SMILES,SUMO1 PPI mod,LMPTP block,Scp-1 inhibitor,DNMT1 inh,STEP block,STEP conf,others
CCOc1cc(C(=O)NCCCn2ccnc2)cc(OCC)c1OCC,-3,0,-7,3,1,x,
COc1ccc(Br)cc1/C=C/C(=O)NC(=S)Nc1ccc(Cl)c(C(=O)O)c1,18,2,8,1,62*,8,
O=C(N/N=C/c1ccc(Br)s1)c1ccc([N+](=O)[O-])cc1,-4,80*,-5,79*,69*,-8,DNMT1 confirm=-1;Beacon interf=-2
CCN1CCN(C(=S)c2ccc(Br)cc2)CC1,-2,0,-4,-1,88*,45*,
NS(=O)(=O)c1ccc(NC(=S)NCCc2ccccc2)cc1,0,0,-21,2,52*,38*,
COc1ccc(-c2noc(CCC(=O)N3CCC(c4cc(C)ccc4C)CC3)n2)cc1,1,9,-7,50,5,x,DNMT1 confirm=0;Beacon interf=0
CCOc1ccc(N2C(=O)c3cccnc3C2Nc2ccc(F)cc2)cc1 (stereo not drawn),1,-1,-4,-6,52*,26,
COc1ccc(OC)c(N2C(=O)[C@@H]3C(c4ccccc4Cl)=NO[C@@H]3C2=O)c1,13,27,48,114*,55*,80*,DNMT1 interf DR=>99;DNMT1 confirm=60*;Beacon interf=2
O=c1c2ccccc2nc2sc(Nc3cccc(Cl)c3)nn12,-230,72*,41,107*,70*,10,DNMT1 confirm=0;Beacon interf=0
O=C(NCCCn1ccnc1)C(Cc1ccccc1)N1C(=O)c2ccccc2C1=O (stereo not drawn),-7,-1,0,1,48*,36*,
O=C(c1cc(-c2ccncc2)nc2ccccc12)N1CCCC(C(F)(F)F)C1 (stereo not drawn),-4,-1,x,1,-2,x,
CC(C)OCCCNC(=S)Nc1ccc(S(N)(=O)=O)cc1,2,-2,-1,2,83*,36*,
Cc1cc2c(cc1C)[n+](C)cn2CC(O)COCc1ccccc1 (stereo not drawn),-2,0,33,5,1,x,
O=C(Oc1ccc(/C=N/NC(=O)c2ccccn2)cc1)c1ccc(Br)cc1,-1,55*,-6,26,55*,1,
NC(N)=NCCCS(=O)(=O)Nc1ccc(Nc2c3ccccc3nc3cc([N+](=O)[O-])ccc23)cc1,26,63*,5,67*,48*,6,DNMT1 interf DR=>99;DNMT1 confirm=72*;Beacon interf=-16
CCc1nc2c(OCC3COc4ccccc4O3)cccn2c1N(C)C(=O)c1ccc(OC)cc1 (stereo not drawn),-8,2,x,0,1,x,
O=C(Cn1c(=O)oc2ccccc21)Nc1ccc(Br)cc1,6,1,-2,2,1,x,
C/C(=N\NC(=O)c1ccc([N+](=O)[O-])cc1)c1c(O)cc(C)oc1=O,-7,-1,-6,1,-5,x,
CCCCN1C(=O)C(CC(=O)NCCCN(C)C)CC(C(=O)N(C)C)=C1C (stereo not drawn),-4,-9,x,6,0,x,
O=C(O)c1ccc2c(=O)n3c(nc2c1)/C(=C/c1cccc(O)c1)CC3,-1,0,0,0,2,x,
Cc1nc2ccc(S(=O)(=O)NCC(=O)NCc3ccc(Cl)cc3)cc2s1,1,2,-1,4,-3,x,
Cc1ccc(OCCn2cnc(Cl)c2Cl)cc1,6,-1,-10,3,0,x,
COC(=O)c1sc(NC(=O)/C=C/c2ccccc2Cl)nc1C,30,36,46,62*,57*,1,DNMT1 confirm=3;Beacon interf=0
Cc1cccc(NC(=O)CSCC(=O)Nc2ccccc2N2CCCC2)c1,-12,-5,3,-7,-3,x,
CCOc1ccccc1NC(=O)CCCNC(=O)Cn1cnc2sc(C)c(C)c2c1=O,0,0,-3,1,1,x,
SMILES,SUMO1 PPI mod,LMPTP block,Scp-1 inhibitor,DNMT1 inh,STEP block,STEP conf,others
COc1ccc(CCNC(=O)CSc2nc3c(sc(=S)n3-c3ccccc3)c(=O)[nH]2)cc1OC,4,-1,x,-3,-2,x,
Cc1cccc(NC(=S)NC2CCSc3ccccc32)c1 (stereo not drawn),1,2,5,1,0,x,
O=c1cc(-c2ccccc2)nc2nc(-c3ccco3)[nH]n12,54*,51*,-1,104*,86*,0,DNMT1 confirm=-2;Beacon interf=4
O=c1c2c3nc4ccccc4nc3n(-c3ccc4c(c3)OCCO4)c2ncn1C1CCCC1,-14,26,85*,72*,51*,-3,DNMT1 confirm=3;Beacon interf=-6
O=C(COC(=O)c1cc(S(=O)(=O)N2CCOCC2)ccc1Cl)Nc1ccccc1Cl,1,0,-12,1,0,x,
O=C(Nc1cccc(O)c1)C1CC(c2cccc(Br)c2)=NO1 (stereo not drawn),-9,-1,-10,3,79*,7,
Cc1cc(C)c(NC(=S)N(CCN(C)C)Cc2cccs2)c(C)c1,0,-3,1,-1,1,x,
COc1ccc(C(=O)Nc2ccc(C)cn2)c(OC)c1,7,-1,-9,74*,1,x,DNMT1 confirm=1;Beacon interf=3
CNC(=S)N/N=C/c1ccc(-c2ccc(Cl)c([N+](=O)[O-])c2)o1,-9,4,-3,-3,3,x,
Cc1noc(C)c1S(=O)(=O)N(C)C[C@H]1OCc2cnnn2CCCC(=O)N([C@@H](C)CO)C[C@H]1C,1,-2,x,4,3,x,
S=C(NCc1ccco1)NCc1ccco1,5,9,4,50,13,x,DNMT1 confirm=1;Beacon interf=-1
NC(=O)CC(NC(=O)Cc1ccc(Cl)cc1)c1ccc(N2CCC(Cc3ccccc3)CC2)c([N+](=O)[O-])c1 (stereo not drawn),-4,1,0,71*,-1,x,DNMT1 confirm=1;Beacon interf=2
O=C1CC(c2ccc(O)cc2)Oc2cc(O)cc(O)c21 (stereo not drawn),4,0,-11,2,-2,x,
